Legend:
Assay type in all cases: biochemical
[1] = target: Aβ1-42 (Homo sapiens, UniProt P05067); test: ThT fluorescence assay of Aβ1-42 fibrillization; details: compound/Aβ1-42 ratio 1/1
[2] = target: Wt-Tau441 (Homo sapiens, UniProt P10636); test: ThT fluorescence assay of Wt-Tau fibrillization
How it was run: (§1)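 Lyophilized full-length Tau441 (wild-type or ΔK280) was diluted to 40 µM stock in 25 mM NaPi, 25 mM NaCl, 2.5 mM EDTA, pH 6.8, and used at 10 µM final with 25 µM ThT. Aggregation was started with 0.0625 µM heparin. Water-dissolved test compound was added at 50, 10 or 1 µM. Fluorescence was followed over time. Curves were fitted to a Boltzmann sigmoid and scaled to maximal control fluorescence; Wt-Tau relative F was taken at 30 h.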

[3] = target: Tau441-ΔK280 (Homo sapiens, UniProt P10636, DEL597-597); test: ThT fluorescence assay of Tau-ΔK280 fibrillization; details: both 5/1 and 1/1 ratios
How it was run: as §1

Sequence of Aβ1-42 (P05067 672-713): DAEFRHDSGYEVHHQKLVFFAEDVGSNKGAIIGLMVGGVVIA

Compound | F, change versus Aβ1-42 control [1] [%] | decrease of F versus Wt-Tau control ([2]; compound/Wt-Tau ratio 0.1/1) [%] | t1/2, change versus Wt-Tau control ([2]; compound/Wt-Tau ratio 1/1, N.A. = no aggregation) | inhibition of the aggregation of Wt-Tau (in words) ([2]; compound/Wt-Tau ratio 5/1, ThT) | inhibition of the aggregation of Tau-ΔK280 (in words) [3]
Oc1ccc(/C=C/c2cc(O)cc(O)c2)cc1 [Resveratrol] | -78 |  |  |  | 
CN(C)c1ccc2nc3ccc(=[N+](C)C)cc-3sc2c1 [MB, methylthioninium chloride] |  | 50 | +55% | complete inhibition | complete inhibition
